The source made the active and inactive calls. No cut-off for these calls is given here.
Key:
[1] = molecular target: T1, cGMP-dependent 3',5'-cyclic phosphodiesterase (Homo sapiens, UniProt O00408); experiment: Inhibition of recombinant full length GST-tagged PDE2A (unknown origin) expressed in baculovirus infected Sf9 insect cells using TAMRA-cGMP as substrate incubated for 1.5 hrs by IMAP-FP assay
Method in brief: (§1)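 PDE enzymes incubated with compound or vehicle and 50 nM TAMRA-cGMP or FAM-cAMP substrate for 1.5 h at 30 °C. Activity read by IMAP fluorescence polarization. IC50 from 10 concentrations, at least two replicates each, fitted by four-parameter logistic. Dose–response repeated at least twice; mean of at least two experiments.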

[2] = molecular target: Dual 3',5'-cyclic-AMP and -GMP phosphodiesterase 11A (Homo sapiens, UniProt Q9HCR9); experiment: Inhibition of recombinant GST-tagged full length PDE11A4 (unknown origin) expressed in baculovirus infected Sf9 insect cells using FAM-cAMP as substrate incubated for 1.5 hrs by IMAP-FP assay; method in brief: as §1
[3] = Elimination rate constant in C57BL/6N mouse at 150 mg/kg, po administered as single dose measured up to 8 hrs by LC-MS/MS analysis; assay type: ADME, organism-based; settings: in vivo
[4] = human, microsomes, 1 h, 1 µM
[5] = molecular target: T2, cGMP-specific 3',5'-cyclic phosphodiesterase (Homo sapiens, UniProt O76074); experiment: Inhibition of PDE5A in HEK293 cells stably transfected with cGMP biosensor assessed as increase in SNP-induced intracellular cGMP level measured after 90 mins by luminescence assay; assay type: cell-based
[6] = Observed AUC (0 to infinity) in C57BL/6N mouse at 150 mg/kg, po administered as single dose measured up to 8 hrs by LC-MS/MS analysis; assay type: ADME, organism-based; design: route oral, dose 150 mg/kg, time <=8; settings: in vivo
[7] = molecular target: T1, cGMP-dependent 3',5'-cyclic phosphodiesterase; experiment: Inhibition of recombinant full length GST-tagged PDE2A (unknown origin) expressed in baculovirus infected Sf9 insect cells using FAM-cAMP as substrate incubated for 1.5 hrs by IMAP-FP assay; method in brief: as §1
[8] = molecular target: T3, Dual specificity calcium/calmodulin-dependent 3',5'-cyclic nucleotide phosphodiesterase 1A (Homo sapiens, UniProt P54750); experiment: Inhibition of recombinant full length GST-tagged PDE1A (unknown origin) expressed in baculovirus infected Sf9 insect cells using FAM-cAMP as substrate incubated for 1.5 hrs by IMAP-FP assay; method in brief: as §1
[9] = Toxicity in athymic nude-Foxn1nu mouse assessed as effect on kidney at 50 to 150 mg/kg, po bid for 28 days; assay type: organism-based; settings: in vivo, 672 h, dose 50-150 mg/kg, time 28 day
[10] = molecular target: High affinity cGMP-specific 3',5'-cyclic phosphodiesterase 9A (Homo sapiens, UniProt O76083); experiment: Inhibition of recombinant GST-tagged full length PDE9A2 (unknown origin) expressed in baculovirus infected Sf9 insect cells using substrate incubated for 1.5 hrs by IMAP-FP assay
[11] = Toxicity in athymic nude-Foxn1nu mouse at 50 to 150 mg/kg, po bid for 28 days; assay type: organism-based; settings: in vivo, 672 h, dose 50-150 mg/kg, time 28 day
Method in brief: (§2)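 Female athymic nude-Foxn1nu mice, 8–9 weeks, 18–24 g, n=4 per group. Oral gavage at 50, 100 or 150 mg/kg twice daily, or vehicle, for 28 days. Formulation ethanol/water/Maalox (7:3:90, v/v/v). Toxicity signs monitored daily. Body weight recorded daily in week 1, then twice weekly, as percent change from starting weight.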

[12] = molecular target: Cone cGMP-specific 3',5'-cyclic phosphodiesterase subunit alpha' (Homo sapiens, UniProt P51160); experiment: Inhibition of recombinant full length GST-tagged PDE6C (unknown origin) expressed in baculovirus infected Sf9 insect cells using TAMRA-cGMP as substrate incubated for 1.5 hrs by IMAP-FP assay; method in brief: as §1
[13] = molecular target: High affinity 3',5'-cyclic-AMP phosphodiesterase 7A (Homo sapiens, UniProt Q13946); experiment: Inhibition of recombinant GST-tagged PDE7A (122 to end residues) (unknown origin) expressed in baculovirus infected Sf9 insect cells using FAM-cAMP as substrate incubated for 1.5 hrs by IMAP-FP assay; method in brief: as §1
[14] = Tmax in C57BL/6N mouse at 150 mg/kg, po administered as single dose measured up to 8 hrs by LC-MS/MS analysis; assay type: ADME, organism-based; settings: in vivo
[15] = molecular target: High affinity cAMP-specific and IBMX-insensitive 3',5'-cyclic phosphodiesterase 8A (Homo sapiens, UniProt O60658); experiment: Inhibition of recombinant GST-tagged full length PDE8A1 (unknown origin) expressed in baculovirus infected Sf9 insect cells using FAM-cAMP as substrate incubated for 1.5 hrs by IMAP-FP assay; method in brief: as §1
[16] = Toxicity in athymic nude-Foxn1nu mouse assessed as body weight gain at 50 to 150 mg/kg, po bid for 28 days; assay type: organism-based; settings: in vivo, 672 h, dose 50-150 mg/kg, time 28 day; method in brief: as §2
[17] = Toxicity in athymic nude-Foxn1nu mouse assessed as drug tolerance at 50 to 150 mg/kg, po bid for 28 days; assay type: organism-based; settings: in vivo, 672 h, dose 50-150 mg/kg, time 28 day; method in brief: as §2
[18] = molecular target: T3, Dual specificity calcium/calmodulin-dependent 3',5'-cyclic nucleotide phosphodiesterase 1A; experiment: Inhibition of recombinant full length GST-tagged PDE1A (unknown origin) expressed in baculovirus infected Sf9 insect cells using TAMRA-cGMP as substrate incubated for 1.5 hrs by IMAP-FP assay; method in brief: as §1
[19] = molecular target: cGMP-inhibited 3',5'-cyclic phosphodiesterase 3A (Homo sapiens, UniProt Q14432); experiment: Inhibition of recombinant GST-tagged PDE3A (669 to end residues) (unknown origin) expressed in baculovirus infected Sf9 insect cells using TAMRA-cGMP as substrate incubated for 1.5 hrs by IMAP-FP assay; method in brief: as §1
[20] = molecular target: 3',5'-cyclic-AMP phosphodiesterase 4B (Homo sapiens, UniProt Q07343); experiment: Inhibition of recombinant full length GST-tagged PDE4B2 (unknown origin) expressed in baculovirus infected Sf9 insect cells using FAM-cAMP as substrate incubated for 1.5 hrs by IMAP-FP assay; method in brief: as §1
[21] = Observed clearance in C57BL/6N mouse at 150 mg/kg, po administered as single dose measured up to 8 hrs by LC-MS/MS analysis; assay type: ADME, organism-based; settings: in vivo
[22] = Cmax in C57BL/6N mouse at 150 mg/kg, po administered as single dose measured up to 8 hrs by LC-MS/MS analysis; assay type: ADME, organism-based; design: route oral, dose 150 mg/kg, time <=8; settings: in vivo
[23] = molecular target: cAMP and cAMP-inhibited cGMP 3',5'-cyclic phosphodiesterase 10A (Homo sapiens, UniProt Q9Y233); experiment: Inhibition of recombinant GST-tagged full length PDE10A2 (unknown origin) expressed in baculovirus infected Sf9 insect cells using FAM-cAMP as substrate incubated for 1.5 hrs by IMAP-FP assay; method in brief: as §1
Homo sapiens = organism: Homo sapiens; experiment: Selectivity ratio of IC50 for recombinant full length GST-tagged PDE6C (unknown origin) expressed in baculovirus infected Sf9 insect cells to IC50 for recombinant full length GST-tagged PDE5A1 (unknown origin) expressed in baculovirus infected Sf9 insect cells using TAMRA-cGMP as substrate incubated for 1.5 hrs by IMAP-FP assay using TAMRA-cGMP as substrate incubated for 1.5 hrs by IMAP-FP assay
[24] = molecular target: T2, cGMP-specific 3',5'-cyclic phosphodiesterase; experiment: Competitive inhibition of recombinant 6His-tagged PDE5A1 catalytic domain (unknown origin) expressed in Escherichia coli assessed as increase in apparent Km up to 40 nM using varying levels TAMRA-cGMP or FAM-cAMP as substrate; settings: dose nM <=40
[25] = Toxicity in athymic nude-Foxn1nu mouse assessed as effect on liver at 50 to 150 mg/kg, po bid for 28 days; assay type: organism-based; settings: in vivo, 672 h, dose 50-150 mg/kg, time 28 day

T3 sequence (P54750 whole entry): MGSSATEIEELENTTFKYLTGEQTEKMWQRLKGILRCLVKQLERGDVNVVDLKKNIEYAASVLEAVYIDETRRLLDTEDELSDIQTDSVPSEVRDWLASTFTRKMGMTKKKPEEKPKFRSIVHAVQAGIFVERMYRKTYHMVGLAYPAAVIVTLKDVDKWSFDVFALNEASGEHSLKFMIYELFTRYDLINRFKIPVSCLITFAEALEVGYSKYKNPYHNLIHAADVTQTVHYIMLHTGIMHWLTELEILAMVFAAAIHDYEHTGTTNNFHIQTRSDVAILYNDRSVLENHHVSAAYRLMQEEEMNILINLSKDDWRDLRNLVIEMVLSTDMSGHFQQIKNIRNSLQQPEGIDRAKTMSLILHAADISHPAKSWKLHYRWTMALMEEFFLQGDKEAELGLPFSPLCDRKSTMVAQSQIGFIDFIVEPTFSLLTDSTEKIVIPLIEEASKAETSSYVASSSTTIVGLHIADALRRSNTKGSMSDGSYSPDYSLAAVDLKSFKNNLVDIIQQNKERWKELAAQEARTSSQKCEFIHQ
T1 sequence (O00408 whole entry): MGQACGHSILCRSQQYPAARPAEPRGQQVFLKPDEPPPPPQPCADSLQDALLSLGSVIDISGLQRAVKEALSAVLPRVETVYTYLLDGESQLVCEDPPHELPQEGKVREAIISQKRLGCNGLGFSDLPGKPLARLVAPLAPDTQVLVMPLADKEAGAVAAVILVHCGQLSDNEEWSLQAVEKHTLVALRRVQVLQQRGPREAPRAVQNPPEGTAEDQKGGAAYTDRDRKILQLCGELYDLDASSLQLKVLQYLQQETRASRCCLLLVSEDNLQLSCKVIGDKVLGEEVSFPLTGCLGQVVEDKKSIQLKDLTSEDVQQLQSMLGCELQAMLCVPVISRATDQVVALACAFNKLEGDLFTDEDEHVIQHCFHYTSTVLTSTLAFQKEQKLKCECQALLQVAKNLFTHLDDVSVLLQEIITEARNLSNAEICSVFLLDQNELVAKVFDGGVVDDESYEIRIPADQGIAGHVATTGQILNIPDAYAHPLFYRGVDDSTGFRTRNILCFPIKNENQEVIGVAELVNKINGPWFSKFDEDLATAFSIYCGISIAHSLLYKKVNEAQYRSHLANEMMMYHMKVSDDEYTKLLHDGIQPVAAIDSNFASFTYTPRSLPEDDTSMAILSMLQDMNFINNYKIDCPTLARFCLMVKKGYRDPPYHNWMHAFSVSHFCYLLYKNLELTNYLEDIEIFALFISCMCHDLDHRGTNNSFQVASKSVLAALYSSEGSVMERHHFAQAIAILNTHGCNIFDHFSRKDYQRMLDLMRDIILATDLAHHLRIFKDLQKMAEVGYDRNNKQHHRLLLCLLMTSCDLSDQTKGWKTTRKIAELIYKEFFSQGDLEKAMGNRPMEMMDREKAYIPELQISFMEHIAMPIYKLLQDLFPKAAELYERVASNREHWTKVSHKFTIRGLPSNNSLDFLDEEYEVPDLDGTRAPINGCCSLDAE
Chain of cGMP-inhibited 3',5'-cyclic phosphodiesterase 3A (Q14432 whole entry): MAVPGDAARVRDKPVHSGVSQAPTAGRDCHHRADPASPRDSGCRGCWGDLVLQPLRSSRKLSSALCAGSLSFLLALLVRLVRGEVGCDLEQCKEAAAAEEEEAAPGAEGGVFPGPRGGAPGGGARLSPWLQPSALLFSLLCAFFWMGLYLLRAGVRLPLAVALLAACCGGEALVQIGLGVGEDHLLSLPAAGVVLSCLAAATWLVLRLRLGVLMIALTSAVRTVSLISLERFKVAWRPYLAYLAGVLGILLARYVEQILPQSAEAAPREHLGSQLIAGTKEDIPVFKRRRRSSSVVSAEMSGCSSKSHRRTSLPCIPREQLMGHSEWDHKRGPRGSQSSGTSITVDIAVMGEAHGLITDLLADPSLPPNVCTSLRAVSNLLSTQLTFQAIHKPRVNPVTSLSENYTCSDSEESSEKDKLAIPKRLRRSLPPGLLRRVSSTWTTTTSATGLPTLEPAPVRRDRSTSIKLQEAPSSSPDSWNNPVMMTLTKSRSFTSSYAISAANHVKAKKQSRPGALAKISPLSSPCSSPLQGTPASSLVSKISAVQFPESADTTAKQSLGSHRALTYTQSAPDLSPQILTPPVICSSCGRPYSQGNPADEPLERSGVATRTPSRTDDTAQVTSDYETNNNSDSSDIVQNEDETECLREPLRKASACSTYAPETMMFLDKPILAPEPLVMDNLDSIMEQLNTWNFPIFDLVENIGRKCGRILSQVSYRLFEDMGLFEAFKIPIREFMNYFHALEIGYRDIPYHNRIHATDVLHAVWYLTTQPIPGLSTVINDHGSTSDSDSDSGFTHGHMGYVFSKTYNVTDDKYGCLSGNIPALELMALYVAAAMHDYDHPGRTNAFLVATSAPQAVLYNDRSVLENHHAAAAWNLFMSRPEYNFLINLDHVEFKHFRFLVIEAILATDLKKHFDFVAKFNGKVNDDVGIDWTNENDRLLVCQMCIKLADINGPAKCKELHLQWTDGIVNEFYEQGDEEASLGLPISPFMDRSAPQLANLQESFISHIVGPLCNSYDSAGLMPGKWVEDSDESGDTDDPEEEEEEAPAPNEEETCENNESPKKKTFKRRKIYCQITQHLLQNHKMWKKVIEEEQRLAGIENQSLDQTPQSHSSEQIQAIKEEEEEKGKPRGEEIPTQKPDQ
Chain of High affinity cAMP-specific and IBMX-insensitive 3',5'-cyclic phosphodiesterase 8A (O60658 whole entry): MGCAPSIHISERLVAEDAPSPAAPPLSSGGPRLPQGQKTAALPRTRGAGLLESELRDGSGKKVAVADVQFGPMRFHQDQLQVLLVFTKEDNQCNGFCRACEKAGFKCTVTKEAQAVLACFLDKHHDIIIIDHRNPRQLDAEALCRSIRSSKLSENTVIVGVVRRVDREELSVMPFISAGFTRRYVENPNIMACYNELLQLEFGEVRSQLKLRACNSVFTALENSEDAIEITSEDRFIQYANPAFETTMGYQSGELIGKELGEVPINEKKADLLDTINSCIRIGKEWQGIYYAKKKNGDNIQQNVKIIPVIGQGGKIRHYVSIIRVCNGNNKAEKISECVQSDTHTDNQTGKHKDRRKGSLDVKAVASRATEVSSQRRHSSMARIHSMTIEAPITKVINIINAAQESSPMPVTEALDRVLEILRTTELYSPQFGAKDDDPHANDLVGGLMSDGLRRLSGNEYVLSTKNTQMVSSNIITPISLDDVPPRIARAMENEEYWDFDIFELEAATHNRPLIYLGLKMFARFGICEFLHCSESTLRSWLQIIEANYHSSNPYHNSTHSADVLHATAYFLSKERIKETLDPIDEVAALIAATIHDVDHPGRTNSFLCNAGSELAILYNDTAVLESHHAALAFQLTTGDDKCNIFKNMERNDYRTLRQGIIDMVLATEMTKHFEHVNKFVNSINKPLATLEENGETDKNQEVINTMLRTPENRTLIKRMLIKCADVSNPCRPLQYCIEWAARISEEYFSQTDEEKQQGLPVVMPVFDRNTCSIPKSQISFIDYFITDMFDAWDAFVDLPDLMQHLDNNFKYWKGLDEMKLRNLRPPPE
Chain of cAMP and cAMP-inhibited cGMP 3',5'-cyclic phosphodiesterase 10A (Q9Y233 whole entry): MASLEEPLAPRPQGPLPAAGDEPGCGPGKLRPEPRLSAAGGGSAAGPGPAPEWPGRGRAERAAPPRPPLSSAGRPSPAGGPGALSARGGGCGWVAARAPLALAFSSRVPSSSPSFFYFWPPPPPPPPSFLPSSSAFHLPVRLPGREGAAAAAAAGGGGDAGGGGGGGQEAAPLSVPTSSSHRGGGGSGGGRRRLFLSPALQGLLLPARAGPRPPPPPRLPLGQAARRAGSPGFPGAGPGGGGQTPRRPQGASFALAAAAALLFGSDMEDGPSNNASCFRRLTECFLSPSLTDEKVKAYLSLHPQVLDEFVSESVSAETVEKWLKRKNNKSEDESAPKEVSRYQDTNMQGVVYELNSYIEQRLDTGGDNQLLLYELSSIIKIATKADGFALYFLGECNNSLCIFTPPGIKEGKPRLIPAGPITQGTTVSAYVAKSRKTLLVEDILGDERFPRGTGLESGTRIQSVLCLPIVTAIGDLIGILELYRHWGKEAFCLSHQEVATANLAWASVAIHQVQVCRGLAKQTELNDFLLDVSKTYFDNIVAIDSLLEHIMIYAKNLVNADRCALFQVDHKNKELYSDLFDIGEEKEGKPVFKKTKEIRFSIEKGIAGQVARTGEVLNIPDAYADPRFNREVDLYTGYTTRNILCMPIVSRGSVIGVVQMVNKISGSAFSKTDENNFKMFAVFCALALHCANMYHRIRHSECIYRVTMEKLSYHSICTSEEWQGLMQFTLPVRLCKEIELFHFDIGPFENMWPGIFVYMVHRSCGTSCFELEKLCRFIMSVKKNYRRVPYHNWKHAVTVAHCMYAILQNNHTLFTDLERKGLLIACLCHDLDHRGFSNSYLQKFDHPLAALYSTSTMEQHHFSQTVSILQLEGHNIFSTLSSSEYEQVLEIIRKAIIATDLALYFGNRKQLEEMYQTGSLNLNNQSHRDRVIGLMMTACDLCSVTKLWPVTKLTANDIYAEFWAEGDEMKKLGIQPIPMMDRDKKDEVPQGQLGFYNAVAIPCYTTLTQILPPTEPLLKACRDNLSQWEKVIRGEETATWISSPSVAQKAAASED
Chain of High affinity 3',5'-cyclic-AMP phosphodiesterase 7A (Q13946 whole entry): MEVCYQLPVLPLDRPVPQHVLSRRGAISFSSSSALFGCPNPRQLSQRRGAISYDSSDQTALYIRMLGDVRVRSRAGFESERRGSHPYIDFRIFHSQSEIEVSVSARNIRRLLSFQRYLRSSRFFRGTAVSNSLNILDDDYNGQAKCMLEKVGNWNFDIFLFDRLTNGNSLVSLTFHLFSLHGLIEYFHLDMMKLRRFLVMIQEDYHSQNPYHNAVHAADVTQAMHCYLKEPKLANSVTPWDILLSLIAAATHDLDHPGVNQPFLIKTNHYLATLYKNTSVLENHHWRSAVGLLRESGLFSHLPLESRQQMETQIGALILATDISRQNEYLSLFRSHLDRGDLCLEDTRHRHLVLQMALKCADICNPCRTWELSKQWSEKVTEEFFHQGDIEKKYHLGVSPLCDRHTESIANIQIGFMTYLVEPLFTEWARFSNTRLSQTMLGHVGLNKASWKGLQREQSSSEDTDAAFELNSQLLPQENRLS

COc1c(F)cc(C2CC(C(C)(C)C)=NN2c2ccc(C(=O)N3CCN(C)CC3)cc2)cc1F (stereo unspecified)
IC50 [1]: > 10 µM
IC50 [2]: > 10 µM
k el at 8 h [3]: 8.33e-05 s⁻¹
t1/2 [4]: 0.367 h
EC50 [5]: 6.7 µM
AUC(0-inf) [6]: 16200 ng·h/mL
IC50 [7]: > 10 µM
IC50 [8]: > 10 µM
Activity [9]: Non-Toxic
IC50 [10]: > 10 µM
Activity [11]: Non-Toxic
IC50 [12]: > 10 µM
IC50 [13]: > 10 µM
Tmax [14]: 2 h
IC50 [15]: > 10 µM
Activity [16]: Non-Toxic
Activity [17]: Non-Toxic
IC50 [18]: > 10 µM
IC50 [19]: > 10 µM
IC50 [20]: > 10 µM
CL/F [21]: 3.09 mL/min
Cmax [22]: 4000 ng/mL
IC50 [23]: > 10 µM
Ratio IC50 (Homo sapiens): > 10000
inhibition [24]: Active
Activity [25]: Non-Toxic

From ChEMBL document CHEMBL4808175 (J Med Chem, 2021)
